# Source: ChEMBL document CHEMBL2417469, “Synthesis of novel analogs of 2-pyrazoline obtained from [(7-chloroquinolin-4-yl)amino]chalcones and hydrazine as potential antitumor and antimalarial agents” (Eur J Med Chem, 2013)
# Legend:
# Format in all cases: functional
# IGROV-1 = assay: Cytotoxicity against human IGROV1 cells after 48 hrs by SRB assay; details: IGROV-1, 48 h
# In short: (§1)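 NCI 60-cell-line screen. Cells preincubated 24 h at 37 °C, 5% CO2; time-zero plates TCA-fixed. Compounds dissolved in DMSO and tested at five concentrations (100, 10, 1.0, 0.1, 0.01 µM) for 48 h continuous exposure. Adherent cells fixed with cold TCA (10% final), then SRB stained; absorbance at 515 nm. GI50, TGI and LC50 calculated from growth relative to time-zero and untreated controls.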
# BT-549 = assay: Cytotoxicity against human BT549 cells after 48 hrs by SRB assay; details: BT-549, 48 h; in short: as §1
# A498 = assay: Cytotoxicity against human A498 cells after 48 hrs by SRB assay; details: A498, 48 h; in short: as §1
# UO-31 = assay: Cytotoxicity against human UO31 cells after 48 hrs by SRB assay; details: UO-31, 48 h
# In short: (§2)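 NCI 60-cell screen. Cells grew 24 h (37 °C, 5% CO2) before compound was added. Compounds were in DMSO and diluted in medium with gentamicin, then tested at five levels (100, 10, 1.0, 0.1, 0.01 µM) with 48 h continuous exposure. Adherent cells were fixed with TCA (10% final) and stained with 0.4% SRB, absorbance read at 515 nm. A time-zero plate was included. LC50 is the concentration giving 50% loss of protein relative to time zero.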
# OVCAR-4 = assay: Cytotoxicity against human OVCAR4 cells after 48 hrs by SRB assay; details: OVCAR-4, 48 h; in short: as §1
# SW-620 = assay: Cytotoxicity against human SW620 cells after 48 hrs by SRB assay; details: SW-620, 48 h; in short: as §2
# SK-OV-3 = assay: Cytotoxicity against human SKOV3 cells after 48 hrs by SRB assay; details: SK-OV-3, 48 h; in short: as §1
# HCT-15 = assay: Cytotoxicity against human HCT15 cells after 48 hrs by SRB assay; details: HCT-15, 48 h; in short: as §1
# LOX IMVI = assay: Cytotoxicity against human LOXIMVI cells after 48 hrs by SRB assay; in short: as §1
# 786-0 = assay: Cytotoxicity against human 786-0 cells after 48 hrs by SRB assay; details: 786-0, 48 h; in short: as §1
# NCI-H522 = assay: Cytotoxicity against human NCI-H522 cells after 48 hrs by SRB assay; details: NCI-H522, 48 h; in short: as §1
# A549 = assay: Cytotoxicity against human A549/ATCC cells after 48 hrs by SRB assay; details: A549, 48 h; in short: as §1
# SR = assay: Cytotoxicity against human SR cells after 48 hrs by SRB assay; in short: as §2
# UACC-257 = assay: Cytotoxicity against human UACC257 cells after 48 hrs by SRB assay; details: UACC-257, 48 h; in short: as §2
# M14 = assay: Cytotoxicity against human M14 cells after 48 hrs by SRB assay; details: M14, 48 h; in short: as §1
# HT-29 = assay: Cytotoxicity against human HT-29 cells after 48 hrs by SRB assay; details: HT-29, 48 h; in short: as §1
# DU-145 = assay: Cytotoxicity against human DU145 cells after 48 hrs by SRB assay; details: DU-145, 48 h; in short: as §1
# RXF 393 = assay: Cytotoxicity against human RXF393 cells after 48 hrs by SRB assay; details: RXF 393, 48 h; in short: as §1
# SF-295 = assay: Cytotoxicity against human SF295 cells after 48 hrs by SRB assay; details: SF-295, 48 h; in short: as §1
# NCI/ADR-RES = assay: Cytotoxicity against human NCI/ADR-RES cells after 48 hrs by SRB assay; in short: as §1
# MOLT-4 = assay: Cytotoxicity against human MOLT4 cells after 48 hrs by SRB assay; details: MOLT-4, 48 h; in short: as §1
# SNB-75 = assay: Cytotoxicity against human SNB75 cells after 48 hrs by SRB assay; details: SNB-75, 48 h; in short: as §2
# Hs-578T = assay: Cytotoxicity against human Hs578T cells after 48 hrs by SRB assay; in short: as §1
# SF-539 = assay: Cytotoxicity against human SF539 cells after 48 hrs by SRB assay; details: SF-539, 48 h; in short: as §1
# NCI-H23 = assay: Cytotoxicity against human NCI-H23 cells after 48 hrs by SRB assay; details: NCI-H23, 48 h; in short: as §1
# CAKI-1 = assay: Cytotoxicity against human Caki1 cells after 48 hrs by SRB assay; details: CAKI-1, 48 h; in short: as §1
# CCRF-CEM = assay: Cytotoxicity against human CCRF-CEM cells after 48 hrs by SRB assay; in short: as §1
# MDA-MB-468 = assay: Cytotoxicity against human MDA-MB-468 cells after 48 hrs by SRB assay; details: MDA-MB-468, 48 h; in short: as §1
# UACC-62 = assay: Cytotoxicity against human UACC62 cells after 48 hrs by SRB assay; details: UACC-62, 48 h; in short: as §2
# KM12 = assay: Cytotoxicity against human KM12 cells after 48 hrs by SRB assay; details: KM12, 48 h; in short: as §1
# HL-60(TB) = assay: Cytotoxicity against human HL-60(TB) cells after 48 hrs by SRB assay; details: HL-60, 48 h; in short: as §1
# COLO 205 = assay: Cytotoxicity against human COLO205 cells after 48 hrs by SRB assay; details: COLO 205, 48 h; in short: as §1
# U-251 = assay: Cytotoxicity against human U251 cells after 48 hrs by SRB assay; details: U-251, 48 h; in short: as §2
# Malme-3M = assay: Cytotoxicity against human MALME-3M cells after 48 hrs by SRB assay; in short: as §1
# MDA-MB-231 = assay: Cytotoxicity against human MDA-MB-231 cells after 48 hrs by SRB assay; details: MDA-MB-231, 48 h; in short: as §1
# [1] = read-out: LC50 (the source's name)
smiles,measurement,setting,value
O=CN1N=C(c2cccc(Nc3ccnc4cc(Cl)ccc34)c2)CC1c1ccccc1 (stereo not given),GI50,IGROV-1,820 nM
same,LC50 (concentration killing 50% of cells relative to time zero),IGROV-1,> 100000 nM
same,GI50,BT-549,210 nM
same,LC50 (50% net cell kill vs time zero),BT-549,30900 nM
same,GI50,A498,230 nM
same,CC50,A498; [1],> 100000 nM
same,GI50,UO-31,410 nM
same,LC50,UO-31,> 100000 nM
same,GI50,OVCAR-4,560 nM
same,LC50,OVCAR-4,> 100000 nM
same,GI50,SW-620,350 nM
same,LC50,SW-620,> 100000 nM
same,GI50,SK-OV-3,330 nM
same,LC50 (concentration killing 50% of cells),SK-OV-3,> 100000 nM
same,GI50,HCT-15,520 nM
same,LC50 (concentration killing 50% of cells relative to time zero),HCT-15,> 100000 nM
same,GI50,LOX IMVI,450 nM
same,LC50,LOX IMVI,4230 nM
same,GI50,786-0,590 nM
same,LC50,786-0,> 100000 nM
same,GI50,NCI-H522,210 nM
same,CC50,NCI-H522; [1],> 100000 nM
same,GI50,A549,540 nM
same,CC50,A549; [1],> 100000 nM
same,GI50,SR,200 nM
same,LC50,SR,> 100000 nM
same,GI50,UACC-257,330 nM
same,LC50,UACC-257,> 100000 nM
same,GI50,M14,330 nM
same,CC50,M14; [1],> 100000 nM
same,GI50,HT-29,320 nM
same,LC50,HT-29,4320 nM
same,GI50,DU-145,440 nM
same,LC50 (concentration killing 50% of cells),DU-145,> 100000 nM
same,GI50,RXF 393,390 nM
same,LC50 (concentration killing 50% of cells),RXF 393,> 100000 nM
same,GI50,SF-295,370 nM
same,LC50,SF-295,41200 nM
same,GI50,NCI/ADR-RES,290 nM
same,CC50,NCI/ADR-RES; [1],> 100000 nM
same,GI50,MOLT-4,390 nM
same,LC50,MOLT-4,> 100000 nM
same,GI50,SNB-75,220 nM
same,LC50 (50% net cell kill),SNB-75,> 100000 nM
same,GI50,Hs-578T,290 nM
same,LC50 (50% net cell kill),Hs-578T,> 100000 nM
same,GI50,SF-539,310 nM
same,CC50,SF-539; [1],35700 nM
same,GI50,NCI-H23,610 nM
same,CC50,NCI-H23; [1],> 100000 nM
same,GI50,CAKI-1,330 nM
same,LC50,CAKI-1,35300 nM
same,GI50,CCRF-CEM,370 nM
same,LC50 (concentration killing 50% of cells relative to time zero),CCRF-CEM,> 100000 nM
same,GI50,MDA-MB-468,220 nM
same,LC50,MDA-MB-468,> 100000 nM
same,GI50,UACC-62,530 nM
same,CC50,UACC-62; [1],> 100000 nM
same,GI50,KM12,290 nM
same,LC50 (concentration killing 50% of cells),KM12,> 100000 nM
same,GI50,HL-60(TB),200 nM
same,CC50,HL-60(TB); [1],4560 nM
same,GI50,COLO 205,360 nM
same,LC50,COLO 205,7920 nM
same,GI50,U-251,370 nM
same,CC50,U-251; [1],5070 nM
same,GI50,Malme-3M,370 nM
same,LC50,Malme-3M,> 100000 nM
same,GI50,MDA-MB-231,1150 nM
same,LC50 (concentration killing 50% of cells present at time zero),MDA-MB-231,> 100000 nM
